Experimental findings from ChEMBL document CHEMBL2069201, “N-Benzoyl anthranilic acid derivatives as selective inhibitors of aldo-keto reductase AKR1C3” (Bioorg Med Chem Lett, 2012) are described below.

The species named for experiment [1] is Homo sapiens. The experiment in a line: Selectivity ratio of IC50 for AKR1C4 to AKR1C3. An outline of the steps: (§1)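 Fold selectivity for AKR1C3 was calculated from IC50 values of the secondary assay. That assay followed fluorimetric NADP+-dependent S-tetralol oxidation at pH 7.0, with substrate at each isoform's Km.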
The species entered for experiment [2] is Homo sapiens. Put plainly: Selectivity ratio of IC50 for AKR1C1 to AKR1C3. An outline of the steps: as §1
In experiment [3] the target is T1, Aldo-keto reductase family 1 member C3 (Homo sapiens, UniProt P42330).
T1 sequence (P42330 whole entry): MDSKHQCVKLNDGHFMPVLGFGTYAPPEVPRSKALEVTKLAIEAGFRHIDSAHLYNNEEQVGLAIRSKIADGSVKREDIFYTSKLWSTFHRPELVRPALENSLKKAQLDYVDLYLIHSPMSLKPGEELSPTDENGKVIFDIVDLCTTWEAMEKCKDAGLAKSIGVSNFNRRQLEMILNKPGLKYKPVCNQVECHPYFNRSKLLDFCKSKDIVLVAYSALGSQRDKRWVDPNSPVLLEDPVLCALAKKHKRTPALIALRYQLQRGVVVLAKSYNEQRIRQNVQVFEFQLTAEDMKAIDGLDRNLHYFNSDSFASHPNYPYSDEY
Put plainly: Inhibition of recombinant AKR1C3 using 1-acenaphthenol as substrate by spectrophotometry. An outline of the steps:
(§2)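 Oxidation of 1-acenaphthenol was run with 2.3 mM NAD+ in 100 mM phosphate pH 9.0 containing 0.005% Triton X-114 and 5% DMSO. Substrate/enzyme were 30 µM/0.1 µM for AKR1C1, 60 µM/0.3 µM for AKR1C2 and 100 µM/1.5 µM for AKR1C3. NADH rise was read at 340 nm from initial velocities. […] Mean of two experiments.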

The target of experiment [4] is T2, Aldo-keto reductase family 1 member C3 (Homo sapiens) (UniProt P42330).
T2 sequence (whole entry): T1 sequence (P42330 whole entry)
The experiment in a line: Inhibition of recombinant AKR1C3 using 1-acenaphthenol as substrate at 10 uM by spectrophotometry. The method, boiled down: as §2

The target of experiment [5] is T3, Aldo-keto reductase family 1 member C2 (Homo sapiens) (UniProt P52895).
T3 sequence (whole entry): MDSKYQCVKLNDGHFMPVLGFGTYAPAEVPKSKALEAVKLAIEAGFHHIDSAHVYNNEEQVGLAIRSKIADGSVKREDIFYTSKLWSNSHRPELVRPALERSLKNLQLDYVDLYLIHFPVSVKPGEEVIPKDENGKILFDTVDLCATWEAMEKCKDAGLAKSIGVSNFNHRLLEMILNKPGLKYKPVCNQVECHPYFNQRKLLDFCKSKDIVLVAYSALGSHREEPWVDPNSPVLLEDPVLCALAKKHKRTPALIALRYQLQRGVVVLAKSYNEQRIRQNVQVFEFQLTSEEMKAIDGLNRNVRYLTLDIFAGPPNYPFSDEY
The experiment in a line: Inhibition of recombinant AKR1C2 using 1-acenaphthenol as substrate at 10 uM by spectrophotometry. An outline of the steps:
as §2

Experiment [6] concerns the target T4, Aldo-keto reductase family 1 member C2 (Homo sapiens, UniProt P52895).
T4 sequence (P52895 whole entry): T3 sequence (whole entry)
Put plainly: Inhibition of recombinant AKR1C2 using S-tetralol as substrate by fluorimetry. An outline of the steps:
(§3)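 Continuous NADP+-dependent oxidation of S-tetralol, read as NADPH fluorescence at 340/460 nm. Buffer was 100 mM phosphate pH 7.0 with 200 µM NADP+ and 4% DMSO. […] Enzyme was 111, 86, 95 and 184 nM respectively. Initial velocities were fitted to give IC50. Mean of two independent experiments.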

The species named for experiment [7] is Homo sapiens. The experiment in a line: Selectivity ratio of IC50 for AKR1C2 to AKR1C3. The method, boiled down:
as §1

Experiment [8] concerns the target T5, Aldo-keto reductase family 1 member C1 (Homo sapiens) (UniProt Q04828).
T5 sequence (whole entry): T3 sequence (whole entry) with V38T, H47R, V54L, S87C, M151V, H170R, L172Q
Put plainly: Inhibition of recombinant AKR1C1 using 1-acenaphthenol as substrate at 10 uM by spectrophotometry. The method, boiled down:
as §2

In experiment [9] the target is T1, Aldo-keto reductase family 1 member C3. The experiment in a line: Inhibition of recombinant AKR1C3 using S-tetralol as substrate by fluorimetry. An outline of the steps:
as §3

Experiment [10] deals with T6, Aldo-keto reductase family 1 member C1 (Homo sapiens, UniProt Q04828).
T6 sequence (Q04828 whole entry): T3 sequence (whole entry) with V38T, H47R, V54L, S87C, M151V, H170R, L172Q
Put plainly: Inhibition of recombinant AKR1C1 using S-tetralol as substrate by fluorimetry. An outline of the steps:
as §3

Experiment [11] concerns the target T7, Aldo-keto reductase family 1 member C4 (Homo sapiens, UniProt P17516).
T7 sequence (P17516 whole entry): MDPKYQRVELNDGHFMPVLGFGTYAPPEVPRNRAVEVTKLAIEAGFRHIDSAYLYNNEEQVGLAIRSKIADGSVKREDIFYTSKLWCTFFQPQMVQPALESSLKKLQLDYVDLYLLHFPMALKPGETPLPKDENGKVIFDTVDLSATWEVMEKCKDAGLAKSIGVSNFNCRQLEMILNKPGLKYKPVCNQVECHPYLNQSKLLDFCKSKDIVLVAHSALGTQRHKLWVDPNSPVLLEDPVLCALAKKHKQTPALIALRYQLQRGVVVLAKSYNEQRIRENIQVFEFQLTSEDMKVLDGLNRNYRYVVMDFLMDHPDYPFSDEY
The experiment in a line: Inhibition of recombinant AKR1C4 using S-tetralol as substrate by fluorimetry. The method, boiled down: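 Continuous NADP+-dependent oxidation of S-tetralol, read as NADPH fluorescence at 340/460 nm. Buffer was 100 mM phosphate pH 7.0 with 200 µM NADP+ and 4% DMSO. Initial velocities were fitted to give IC50. Mean of two independent experiments.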

The target in experiment [12] is T6, Aldo-keto reductase family 1 member C1. The experiment in a line: Inhibition of recombinant AKR1C1 using 1-acenaphthenol as substrate by spectrophotometry. The method, boiled down: as §2
In experiment [13] the target is T4, Aldo-keto reductase family 1 member C2. The experiment in a line: Inhibition of recombinant AKR1C2 using 1-acenaphthenol as substrate by spectrophotometry. The method, boiled down:
as §2

Residue numbers refer to the chain shown, from its start. Activity calls are given as the source filed them. The calls are words filed in the database; no cut-off is given here. Where only a bound is given, the exact number is not on record here.

Broadly, the IC50 is the concentration that inhibits the measured activity by half. By inhibition is commonly meant the share of the control response that was lost under treatment. As for `O=C(Nc1ccccc1C(=O)O)c1cccc(O)c1`, the Ratio IC50 in the experiment listed under Homo sapiens [1] is more than 19; in the experiment listed under Homo sapiens [2], more than 19; in the experiment filed under Homo sapiens [7], 9. The IC50 in experiment [3] is 12.7 µM; in [6], 48.1 µM; in experiment [9], 5.19 µM; in experiment [10], more than 100 µM. Also, the inhibition in experiment [4] came to 42.1%. Also, the inhibition entry in [5] and in experiment [8] was “inactive” each time.

As to `O=C(Nc1ccc([N+](=O)[O-])cc1C(=O)O)c1cccc(O)c1`, the IC50 in experiment [3] stood at 2.6 µM; in experiment [6], 41.6 µM; in [9], 0.84 µM; in [10], 35.2 µM. The inhibition was 87.9% in [4], 10.4% in [5] and 11.8% in [8].

Take `O=C(Nc1ccc(Cl)cc1C(=O)O)c1cccc([N+](=O)[O-])c1`: the figures for the inhibition in experiment [4] and in experiment [5] were 3.4% and 23.4%, respectively. Also, the inhibition entry in experiment [8] is “inactive”.

Consider `Nc1cccc(C(=O)Nc2ccccc2C(=O)O)c1`, for which the inhibition result in experiment [4] and in experiment [5] was “inactive” in each case. In experiment [8], the inhibition worked out at 8%.

As to `O=C(Nc1ccc(Cl)cc1C(=O)O)c1cccc(O)c1`, the Ratio IC50 in the experiment filed under Homo sapiens [1] amounted to 65; in the experiment listed under Homo sapiens [2] it was 164; in the experiment filed under Homo sapiens [7], 162. Besides, the half-inhibitory concentration (IC50) worked out at 2.2 µM in experiment [3]; 50.2 µM in [6]; 0.31 µM in experiment [9]; 50.8 µM in experiment [10]; 20.1 µM in experiment [11]. Further, the inhibition in [4] came to 77.8%; in [5], 6.7%; in experiment [8], 17.4%.

With `CCCCOc1cc(C(=O)Nc2ccccc2C(=O)O)ccc1[N+](=O)[O-]`, the IC50 worked out at 3.2 µM in experiment [12], 7.5 µM in experiment [3] and 6.5 µM in experiment [13]. Further, the inhibition in experiment [4] was 47.2%; in [5] it was 58.3%; in experiment [8] it was 70.8%.

For the molecule `O=C(Nc1ccc(Br)cc1C(=O)O)c1cccc(O)c1`, the Ratio IC50 in the experiment listed under Homo sapiens [1] came out at 86; in the experiment listed under Homo sapiens [2], 286; in the experiment filed under Homo sapiens [7], 180. The IC50 in experiment [3] was 1.9 µM; in experiment [6], 63 µM; in [9], 0.35 µM; in [10] it was 100 µM; in experiment [11], 30.3 µM. For the same molecule, the results for the inhibition in experiment [4], in [5] and in experiment [8] were 89.6%, 16.7% and 21.6%, respectively.

With `CCCCOc1cccc(C(=O)Nc2ccc(Br)cc2C(=O)O)c1`, the IC50 in experiment [12] and in experiment [13] was 4.9 µM throughout. Besides, the results for the inhibition in experiment [4], in [5] and in [8] were 30.4%, 70.5% and 65.9%, respectively.

With `O=C(Nc1ccc(O)cc1C(=O)O)c1cccc([N+](=O)[O-])c1`, the inhibition in experiment [4] amounted to 1.9%; in experiment [5], 31.6%. Also, the inhibition result in experiment [8] is “inactive”.

Consider `COc1cc(NC(=O)c2cccc(O)c2)c(C(=O)O)cc1OC`, for which the results for the Ratio IC50 in the experiment filed under Homo sapiens [1], in the experiment filed under Homo sapiens [2] and in the experiment listed under Homo sapiens [7] were 18, 30 and 10, respectively. Also, the IC50 in experiment [3] worked out at 5.2 µM; in [6], 30 µM; in [9], 2.9 µM; in experiment [10] it was 86.3 µM; in experiment [11], 50.9 µM. Moreover, the inhibition in [4] came to 70.2%; in experiment [5] it was 29.4%; in [8] it was 11.8%.

On to `Nc1cccc(C(=O)Nc2ccc(O)cc2C(=O)O)c1`, for which the inhibition in experiment [4] turned out to be 5.6%; in experiment [5], 28.7%; in experiment [8] it was 9.7%.

Regarding `COc1cc(NC(=O)c2cccc(N)c2)c(C(=O)O)cc1OC`, the inhibition came out at 5.6% in experiment [4], 20.2% in experiment [5] and 18% in [8].

Turning to `Cc1cc(Cl)cc(C(=O)O)c1NC(=O)c1cccc([N+](=O)[O-])c1`, the inhibition entry in experiment [4] and in experiment [8] was “inactive” throughout. In addition, in experiment [5], the inhibition came out at 22.5%.

Consider `COc1cc(NC(=O)c2cccc([N+](=O)[O-])c2)c(C(=O)O)cc1OC`, for which the inhibition was found to be 3.5% in experiment [4] and 22.2% in experiment [8]. For the same molecule, the inhibition entry in [5] was “inactive”.

Turning to `O=C(Nc1ccc(Br)cc1C(=O)O)c1ccc(F)c([N+](=O)[O-])c1`, the IC50 in experiment [12] amounted to 8.4 µM; in experiment [13] it was 15.6 µM. For the same molecule, the inhibition in experiment [4] amounted to 5.6%; in [5], 33.6%; in experiment [8], 53.2%.

Regarding `CCOc1cccc(C(=O)Nc2ccc(Br)cc2C(=O)O)c1`, the IC50 in [12] is 20.6 µM; in [13], 17.1 µM. For the same molecule, the inhibition in [4] was 19.1%; in experiment [5], 36.8%; in [8] it was 31.9%.
